This passage reports Activity and MIC80 results from ChEMBL document CHEMBL3352109, “Synthesis and antifungal activity of substituted salicylaldehyde hydrazones, hydrazides and sulfohydrazides” (Bioorg Med Chem, 2014).

Data set [1] concerns Candida albicans. Kind of data set: Antifungal activity against Candida albicans ATCC 10231 at 125 ug/ml by NCCLS method. Format: functional, organism-based.
The test system of data set [2] is Nakaseomyces glabratus. Kind of data set: Antifungal activity against Candida glabrata ATCC 48435 at 125 ug/ml by NCCLS method. Type of data set: functional, organism-based.
The subject of data set [3] is Nakaseomyces glabratus. Nature of the data set: Antifungal activity against Candida glabrata ATCC 48435 by NCCLS method. Type of data set: functional. Put shortly:
(§1)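 Broth dilution per NCCLS yeast reference method, in HEPES-buffered RPMI with 1% DMSO. MIC80 is the lowest concentration giving more than 80% growth inhibition versus positive (no-drug) controls. Read by visual scoring, not absorbance. Highest level tested 125 µg/mL.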

For data set [4], the system named is Candida albicans. Nature of the data set: Antifungal activity against Candida albicans ATCC 10231 by NCCLS method. Format: functional. In a few lines: as §1
Data set [5] relates to Vero. Nature of the data set: Cytotoxicity against african green monkey Vero cells assessed as reduction in cell viability at 100 times MIC80 after 24 hrs by CellTiter 96 non-radioactive cell proliferation assay. Type of data set: cell-based. The following applies: chlorocebus sabaeus. Put shortly:
(§2)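 Cells exposed for 24 h at 37 °C, 5% CO2, to compound diluted in medium at the antifungal MIC and at 5, 10 and 100× MIC. Tetrazolium dye added for 1–4 h, then stop solution for 1 h at room temperature. Formazan read at 570 nm. Viability is the drug-well/no-drug (1% DMSO) control absorbance ratio, with control set to 100%. 0.1% saponin served as the death control. Triplicates, mean ± SD.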

In the next data set the test system is HepG2. Nature of the data set: Cytotoxicity against human HepG2 cells assessed as reduction in cell viability at 100 times MIC80 after 24 hrs by CellTiter 96 non-radioactive cell proliferation assay. Format: cell-based. The following applies: hepg2, 24 h. Put shortly: as §2
Data set [6] concerns Vero. Kind of data set: Cytotoxicity against african green monkey Vero cells assessed as reduction in cell viability at MIC80 after 24 hrs by CellTiter 96 non-radioactive cell proliferation assay relative to control. The following applies: chlorocebus sabaeus. Format: cell-based. In a few lines:
as §2

The test system of data set [7] is Vero (Chlorocebus sabaeus). Nature of the data set: Cytotoxicity against African green monkey Vero cells assessed as reduction in cell viability at MIC80 after 24 hrs by CellTiter 96 non-radioactive cell proliferation assay.

Converted amounts (≈) assume the structure as drawn. The source made the active and inactive calls. The calls are words filed in the database; no cut-off is given here.

In the case of `COc1ccc(O)c(/C=N/NS(=O)(=O)c2ccc([N+](=O)[O-])cc2)c1`, the outcome in the data set on Candida albicans [1] and in the data set with Nakaseomyces glabratus [2] was inactive.

As for `O=[N+]([O-])c1ccc(O)c(/C=N/NS(=O)(=O)c2ccc3ccccc3c2)c1`, the result in the data set on Candida albicans [1] and in the data set with Nakaseomyces glabratus [2] was inactive.

In the case of `COc1ccc(S(=O)(=O)N/N=C/c2cc([N+](=O)[O-])ccc2O)cc1`, the result in the data set with Candida albicans [1] and in the data set with Nakaseomyces glabratus [2] was inactive.

Take `Cc1ccc(S(=O)(=O)N/N=C/c2ccccc2O)cc1`: the MIC80 (commonly an inhibitory concentration at the 80% level, which refers to growth in some studies and to a panel of isolates in others) in the data set on Nakaseomyces glabratus [3] was “inactive”. The outcome with Candida albicans [1] and in the data set on Nakaseomyces glabratus [2] was inactive.

With `O=[N+]([O-])c1ccc(S(=O)(=O)N/N=C/c2cc(Cl)ccc2O)cc1`, the outcome with Candida albicans [1] and in the data set on Nakaseomyces glabratus [2] was inactive.

`O=[N+]([O-])c1cc(/C=N/Nc2ccccc2)c(O)c([N+](=O)[O-])c1`: the MIC80 is 2 µg/mL (≈ 6.62 µM) with Candida albicans [4] and 4 µg/mL (≈ 13.2 µM) with Nakaseomyces glabratus [3]. The Activity entry with Vero [5] and in the data set with HepG2 was “Non-toxic” throughout.

Regarding `Cc1ccc(S(=O)(=O)N/N=C/c2cc(Br)ccc2O)cc1`, the outcome in the data set with Candida albicans [1] and in the data set on Nakaseomyces glabratus [2] was inactive.

Consider `O=[N+]([O-])c1ccc(O)c(/C=N/NS(=O)(=O)c2ccc(Br)cc2)c1`, for which the result in the data set on Candida albicans [1] and with Nakaseomyces glabratus [2] was inactive.

As to `Cc1ccc(O)c(/C=N/NC(=O)c2ccccc2)c1`, the MIC80 against Candida albicans [4] and with Nakaseomyces glabratus [3] was 1 µg/mL (≈ 3.93 µM) throughout. The Activity (in the data set on Vero [6]; in data set [7]) was 20% each time.

Regarding `COc1ccc(S(=O)(=O)N/N=C/c2cc(Br)ccc2O)cc1`, the outcome with Candida albicans [1] and in the data set on Nakaseomyces glabratus [2] was inactive.

Regarding `O=S(=O)(N/N=C/c1cc(Br)ccc1O)c1ccc(Br)cc1`, the result with Candida albicans [1] and with Nakaseomyces glabratus [2] was inactive.

For the molecule `COc1ccc(S(=O)(=O)N/N=C/c2cc(Cl)ccc2O)cc1`, the outcome in the data set on Candida albicans [1] and with Nakaseomyces glabratus [2] was inactive.

As to `O=[N+]([O-])c1ccc(S(=O)(=O)N/N=C/c2cc(Br)ccc2O)cc1`, the result in the data set on Candida albicans [1] and in the data set with Nakaseomyces glabratus [2] was inactive.

In the case of `O=S(=O)(N/N=C/c1ccccc1O)c1ccc(Br)cc1`, the result in the data set with Candida albicans [1] and in the data set with Nakaseomyces glabratus [2] was inactive.

Take `Cc1ccc(S(=O)(=O)N/N=C/c2cc(Cl)ccc2O)cc1`: the result in the data set on Candida albicans [1] and with Nakaseomyces glabratus [2] was inactive.

For the molecule `COc1ccc(O)c(/C=N/NS(=O)(=O)c2ccc3ccccc3c2)c1`, the result with Candida albicans [1] and in the data set with Nakaseomyces glabratus [2] was inactive.

Take `O=C(N/N=C/c1cc(Cl)ccc1O)c1ccccc1`: the MIC80 with Candida albicans [4] and against Nakaseomyces glabratus [3] was 0.5 µg/mL (≈ 1.82 µM) in each case. Further, the Activity result in the data set with Vero [5] and with HepG2 was “Non-toxic” in each case.

Take `Cc1ccc(O)c(/C=N/NS(=O)(=O)c2ccc3ccccc3c2)c1`: the result with Candida albicans [1] and with Nakaseomyces glabratus [2] was inactive.

Consider `O=S(=O)(N/N=C/c1cc(Cl)ccc1O)c1ccc2ccccc2c1`, for which the outcome in the data set with Candida albicans [1] and in the data set with Nakaseomyces glabratus [2] was inactive.

For the molecule `COc1ccc(S(=O)(=O)N/N=C/c2cc(C)ccc2O)cc1`, the outcome in the data set on Candida albicans [1] and in the data set on Nakaseomyces glabratus [2] was inactive.

With `O=[N+]([O-])c1ccc(O)c(/C=N/NS(=O)(=O)c2ccccc2)c1`, the outcome with Candida albicans [1] and with Nakaseomyces glabratus [2] was inactive.

As for `COc1ccc(O)c(/C=N/NS(=O)(=O)c2ccc(C)cc2)c1`, the outcome in the data set with Candida albicans [1] and in the data set with Nakaseomyces glabratus [2] was inactive.

Turning to `Cc1ccc(S(=O)(=O)N/N=C/c2cc([N+](=O)[O-])ccc2O)cc1`, the outcome with Candida albicans [1] and in the data set with Nakaseomyces glabratus [2] was inactive.

In turn, `O=S(=O)(N/N=C/c1ccccc1O)c1ccccc1` gave an MIC80 against Nakaseomyces glabratus [3] of 125 µg/mL (≈ 452 µM). Further, the result in the data set on Candida albicans [1] and with Nakaseomyces glabratus [2] was inactive.

For the molecule `COc1ccc(O)c(/C=N/NS(=O)(=O)c2ccc(Br)cc2)c1`, the outcome in the data set on Candida albicans [1] and with Nakaseomyces glabratus [2] was inactive.

Take `Cc1ccc(O)c(/C=N/NC(=O)c2ccc([N+](=O)[O-])cc2)c1`: the MIC80 is 0.5 µg/mL (≈ 1.67 µM) with Candida albicans [4] and 0.125 µg/mL (≈ 0.418 µM) against Nakaseomyces glabratus [3]. Also, the Activity (in the data set on Vero [6]; in data set [7]) was 20% each time.

In the case of `O=[N+]([O-])c1ccc(S(=O)(=O)N/N=C/c2cc([N+](=O)[O-])ccc2O)cc1`, the result with Candida albicans [1] and in the data set with Nakaseomyces glabratus [2] was inactive.

For `O=S(=O)(N/N=C/c1cc(Br)ccc1O)c1ccc2ccccc2c1`, the outcome with Candida albicans [1] and in the data set on Nakaseomyces glabratus [2] was inactive.

Take `O=S(=O)(N/N=C/c1cc(Cl)ccc1O)c1ccc(Br)cc1`: the outcome with Candida albicans [1] and in the data set with Nakaseomyces glabratus [2] was inactive.

As for `COc1ccc(O)c(/C=N/NS(=O)(=O)c2ccccc2)c1`, the outcome with Candida albicans [1] and in the data set on Nakaseomyces glabratus [2] was inactive.

Turning to `Cc1ccc(O)c(/C=N/NS(=O)(=O)c2ccc(Br)cc2)c1`, the outcome in the data set on Candida albicans [1] and in the data set on Nakaseomyces glabratus [2] was inactive.

For `O=S(=O)(N/N=C/c1cc(Cl)ccc1O)c1ccccc1`, the outcome with Candida albicans [1] and in the data set on Nakaseomyces glabratus [2] was inactive.

Turning to `Cc1ccc(O)c(/C=N/NS(=O)(=O)c2ccc([N+](=O)[O-])cc2)c1`, the outcome in the data set with Candida albicans [1] and in the data set with Nakaseomyces glabratus [2] was inactive.

For `O=C(N/N=C/c1ccccc1O)c1ccc([N+](=O)[O-])cc1`, the MIC80 against Candida albicans [4] and against Nakaseomyces glabratus [3] was 0.5 µg/mL (≈ 1.75 µM) each time. Further, the Activity result with Vero [5] and in the data set with HepG2 was “Non-toxic” throughout.

Consider `Cc1ccc(O)c(/C=N/NS(=O)(=O)c2ccccc2)c1`, for which the outcome with Candida albicans [1] and in the data set on Nakaseomyces glabratus [2] was inactive.

In the case of `N/N=C/c1ccccc1O`, the figures for the MIC80 in the data set with Candida albicans [4] and with Nakaseomyces glabratus [3] were 16 µg/mL (≈ 118 µM) and 4 µg/mL (≈ 29.4 µM), respectively. For the same molecule, the Activity entry in the data set with Vero [5] and in the data set with HepG2 was “Non-toxic” each time.
